Laboratory results reported in ChEMBL document CHEMBL5344428, “Discovery, Crystallographic Studies, and Mechanistic Investigations of Novel Phenylalanine Derivatives Bearing a Quinazolin-4-one Scaffold as Potent HIV Capsid Modulators” (J Med Chem, 2023).

Legend:
[1] = Selectivity index, ratio of CC50 for cytotoxicity against human MT4 cells to EC50 for antiviral activity against HIV1 IIIB infected in human MT4 cells; assay type: toxicity, cell-based; details: read-out: Ratio CC50/EC50
How it was run: (§1)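 SI is CC50 divided by EC50. CC50 comes from MTT viability of uninfected MT-4 cells. EC50 comes from MTT-read protection of MT-4 cells infected with HIV-1 IIIB or HIV-2 ROD. Each value was run in at least triplicate.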

[2] = Selectivity ratio of EC50 for antiviral activity against HIV1 IIIB infected in human MT4 cells to EC50 for antiviral activity against HIV2 ROD infected in human MT4 cells; assay type: toxicity, cell-based
How it was run: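 Ratio is EC50 against HIV-1 IIIB divided by EC50 against HIV-2 ROD. Both EC50 values come from MTT-read protection of infected MT-4 cells.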

[3] = test system: Human immunodeficiency virus 1; assay: Antiviral activity against HIV1 IIIB infected in human MT4 cells assessed as reduction in virus induced cytopathic effect measured after 5 days by MTT assay; assay type: functional, organism-based; details: Human immunodeficiency virus 1, IIIB, MT4, 120 h
How it was run: (§2)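 MT-4 cells were infected with HIV-1 IIIB or HIV-2 ROD, and cell viability was read by MTT. […] Each value was run in at least triplicate and averaged from at least three independent experiments.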

[4] = Selectivity index, ratio of CC50 for cytotoxicity against human MT4 cells to EC50 for antiviral activity against HIV2 ROD infected in human MT4 cells; assay type: toxicity, cell-based; details: read-out: Ratio CC50/EC50; how it was run: as §1
[5] = Cytotoxicity against human MT4 cells assessed as reduction in cell viability incubated for 5 days by MTT assay; assay type: toxicity, cell-based; details: MT4 cells, time 5 day
How it was run: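 Uninfected MT-4 cells were exposed to compound, and viability was read by the MTT method. […] Each value was run in at least triplicate and averaged from at least three independent experiments.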

[6] = test system: Human immunodeficiency virus 2; assay: Antiviral activity against HIV2 ROD infected in human MT4 cells assessed as reduction in virus induced cytopathic effect measured after 5 days by MTT assay; assay type: functional, organism-based; details: Human immunodeficiency virus 2, ROD, MT4, 120 h; how it was run: as §2

SMILES | selectivity ratio [1] | Ratio EC50 [2] | EC50 [3] [µM] | selectivity ratio [4] | CC50 at 120 h [5] [µM] | EC50 [6] [µM]
COc1ccc(N(C)C(=O)[C@H](Cc2ccccc2)NC(=O)CN2CCN(C(=O)Cc3c[nH]c4ccccc34)CC2=O)cc1 | 7.51 | 3.06 | 15 | 23 | 112 | 4.89
COc1ccc(N(C)C(=O)[C@H](Cc2cc(F)cc(F)c2)NC(=O)Cn2ccc(N)cc2=O)cc1 | > 49.6 | 0.34 | 5.36 | > 17.1 | > 266 | 15.6
COc1ccc(N(C)C(=O)[C@H](Cc2cc(F)cc(F)c2)NC(=O)CN(C(=O)Cc2ccc(B3OC(C)(C)C(C)(C)O3)cc2)C2CC2)cc1 | 17 | 0.53 | 5.18 | 9 | 89 | 9.71
COC(=O)c1ccc(C(=O)Nc2ccn(CC(=O)N[C@@H](Cc3ccccc3)C(=O)N(C)c3ccc(OC)cc3)c(=O)c2)cc1 | 5.04 | 1.25 | 19.1 | 6.31 | 96.2 | 15.2
COc1ccc(N(C)C(=O)[C@H](Cc2ccccc2)NC(=O)CN2CCN(C(=O)Cc3c[nH]c4ccc(OC)cc34)CC2=O)cc1 | 7.15 | 0.86 | 14.6 | 6.15 | 104 | 16.9
COc1ccc(N(C)C(=O)[C@H](Cc2cc(F)cc(F)c2)NC(=O)CN2CCN(C(=O)Cc3c[nH]c4ccc(F)cc34)CC2=O)cc1 | 2.78 | 1.16 | 5.89 | 3.23 | 16.4 | 5.07
COc1ccc(N(C)C(=O)[C@H](Cc2cc(F)cc(F)c2)NC(=O)CN2CCN(C(=O)Cc3c(C)[nH]c4ccccc34)CC2=O)cc1 | 3.69 | 1.06 | 20.8 | 3.91 | 76.9 | 19.7
COc1ccc(-n2c(SCc3ccc(S(C)(=O)=O)cc3)nnc2[C@H](Cc2ccccc2)NC(=O)Cc2c(C)[nH]c3ccccc23)cc1 | 71 | 0.31 | 2.43 | 22 | 172 | 7.89
COc1ccc(N(C)C(=O)[C@H](Cc2ccccc2)NC(=O)Cn2ccc(N)cc2=O)cc1 | 8.98 | 1.47 | 29.1 | 13.2 | 261 | 19.7
COC(=O)CCSc1nnc([C@H](Cc2ccccc2)NC(=O)Cc2c(C)[nH]c3ccccc23)n1-c1ccc(OC)cc1 | > 19 | 0.59 | 11.4 | > 11 | > 214 | 19.2
COc1ccc(N(C)C(=O)[C@H](Cc2cc(F)cc(F)c2)NC(=O)CN(Cc2ccc(C#N)cc2)C(=O)Cc2c[nH]c3ccc(F)cc23)cc1 | 9 | 2.97 | 17.2 | 26 | 148 | 5.81
COc1ccc(-n2c([C@H](Cc3cc(F)cc(F)c3)NC(=O)CN3CCN(S(=O)(=O)c4ccc([N+](=O)[O-])cc4)CC3)nc3cc(F)ccc3c2=O)cc1 | > 338 | 1.4 | 0.49 | > 481 | > 167 | 0.35
COc1ccc(N(C)C(=O)[C@H](Cc2cc(F)cc(F)c2)NC(=O)CN2CCN(C(=O)Cc3c[nH]c4ccccc34)CC2=O)cc1 | 1.97 | 1.67 | 29.4 | 3.28 | 57.8 | 17.6
COc1ccc(-n2c(SCCS(C)(=O)=O)nnc2[C@H](Cc2ccccc2)NC(=O)Cc2c(C)[nH]c3ccccc23)cc1 | 42 | 0.24 | 3.87 | 10 | 162 | 16
COc1ccc(N(C)C(=O)[C@H](Cc2cc(F)cc(F)c2)NC(=O)CN(Cc2ccc(F)cc2)C(=O)Cc2c[nH]c3ccc(Br)cc23)cc1 | 6 | < 0.16 | 2.93 | < 1 | 17.8 | > 17.8
COc1ccc(N(C)C(=O)[C@H](Cc2cc(F)cc(F)c2)NC(=O)CN(Cc2ccc(C#N)cc2)C(=O)Cc2c[nH]c3ccc(Br)cc23)cc1 | 16 | 0.36 | 5.61 | 6 | 87.6 | 15.7
COc1ccc(N(C)C(=O)[C@H](Cc2ccccc2)NC(=O)Cn2ccc(NC(=O)c3cccc(F)c3)cc2=O)cc1 | 3.26 | 2.87 | 18.9 | 9.36 | 61.6 | 6.59
COc1ccc(-n2c(SCCC3OCCCO3)nnc2[C@H](Cc2ccccc2)NC(=O)Cc2c(C)[nH]c3ccccc23)cc1 | 20 | 0.25 | 1.64 | 5 | 32.3 | 6.65
C#CCSc1nnc([C@H](Cc2ccccc2)NC(=O)Cc2c(C)[nH]c3ccccc23)n1-c1ccc(OC)cc1 | 12 | 0.52 | 2.05 | 6 | 24.7 | 3.94
COc1ccc(-n2c([C@H](Cc3ccccc3)NC(=O)CN3CCN(S(=O)(=O)c4ccc(N)cc4)CC3)nc3cc(Cl)ccc3c2=O)cc1 | > 291 | 6.1 | 0.61 | > 1740 | > 178 | 0.1
COc1ccc(-n2c(SCc3ccccn3)nnc2[C@H](Cc2ccccc2)NC(=O)Cc2c(C)[nH]c3ccccc23)cc1 | 9 | 0.63 | 2.61 | 6 | 24.2 | 4.16
COc1ccc(C(=O)Nc2ccn(CC(=O)N[C@@H](Cc3ccccc3)C(=O)N(C)c3ccc(OC)cc3)c(=O)c2)cc1 | 1.79 | 2.78 | 29.6 | 4.98 | 53.1 | 10.7
COc1ccc(N(C)C(=O)[C@H](Cc2cc(F)cc(F)c2)NC(=O)CN(Cc2ccc(F)cc2)C(=O)Cc2ccc(B3OC(C)(C)C(C)(C)O3)cc2)cc1 | 6 | 0.89 | 11.7 | 5 | 65.4 | 13.2
COc1ccc(N(C)C(=O)[C@H](Cc2ccccc2)NC(=O)Cn2ccc(NC(=O)c3ccc(C#N)cc3)cc2=O)cc1 | 8.18 | 0.94 | 16.8 | 7.69 | 137 | 17.8
